Hits are enriched below; roughly 1.7% of the tested compounds scored in any of these assays.
VIM-2 inhibitor: blocks Pseudomonas aeruginosa VIM-2 metallo-beta-lactamase; purified VIM-2, nitrocefin hydrolysis, epi-absorbance fluorescence; inhibition, % at 5.6 µM; 0.89% of 290,000 active; AID 1527;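 active means inhibition above the mean of all tested compounds plus 3 SD, cutoff set per screening run, cut at about 7.5% in these data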;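 further: red hydrolysis product quenches plate fluorescence so inhibitors raise well fluorescence; 0% = enzyme with DMSO and 100% = DMSO without enzyme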
Neddyl block: cullin neddylation inhibition; P61081+Q13564; TR-FRET cullin neddylation, biochemical; calls only at 25 µM; 0.58% of 360,000 active; in the data active means inhibition above about 36%
Target sequence (P61081 whole entry, looked up): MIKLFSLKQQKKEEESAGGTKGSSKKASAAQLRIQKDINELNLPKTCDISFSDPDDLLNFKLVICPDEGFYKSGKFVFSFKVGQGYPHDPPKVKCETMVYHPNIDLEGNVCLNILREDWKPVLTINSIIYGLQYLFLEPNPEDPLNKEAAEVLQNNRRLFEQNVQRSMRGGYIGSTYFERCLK
Target sequence (Q13564 whole entry, looked up): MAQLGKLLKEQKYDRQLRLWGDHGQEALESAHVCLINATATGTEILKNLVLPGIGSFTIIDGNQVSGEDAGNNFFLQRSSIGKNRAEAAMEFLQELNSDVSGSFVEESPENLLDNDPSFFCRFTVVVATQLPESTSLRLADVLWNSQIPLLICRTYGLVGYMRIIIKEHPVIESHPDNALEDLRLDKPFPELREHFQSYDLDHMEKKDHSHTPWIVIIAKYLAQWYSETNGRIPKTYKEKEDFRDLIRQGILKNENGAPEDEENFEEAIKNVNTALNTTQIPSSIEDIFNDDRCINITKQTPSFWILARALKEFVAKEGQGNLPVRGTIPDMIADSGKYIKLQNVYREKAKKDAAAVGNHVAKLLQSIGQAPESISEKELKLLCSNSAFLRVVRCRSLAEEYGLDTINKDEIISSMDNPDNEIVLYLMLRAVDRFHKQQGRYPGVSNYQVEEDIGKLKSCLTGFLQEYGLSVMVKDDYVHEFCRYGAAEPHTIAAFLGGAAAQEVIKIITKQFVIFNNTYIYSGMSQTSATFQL
PolyA inhibitor: yeast polyadenylation inhibition | AID 1875 | S. cerevisiae SKY197-pL101 polyadenylation reporter, beta-gal luminescence; efflux-impaired pdr1/pdr3 knockout yeast; score 100 = 6 SD above DMSO | 0.02% of 300,000 active | activity score, % at 12 µM;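 active means lowest replicate activity score at least 50, where 100 means six control SD above control mean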;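 further: yeast exposed to compound for 9 h at 30 °C; higher score means more reporter readthrough which indicates perturbed polyadenylation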
procasp7 counter: counter-screen: procaspase-7 (human) activation; AID 463210; recombinant procaspase-7, Ac-DEVD-pNA absorbance 405 nm; D23A/D198A/D206A triple mutant, cannot self-cleave; scale: DMSO 0, 5 µM enzyme 100; 0.093% of 330,000 active; activation, % at 8.5 µM;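 active means percent activation above the screen-wide mean plus 3 SD, cut at about 25% in these data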
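buffer or medium = Zinc-free HEPES/NaCl buffer, pH 7.4 | material = Procaspase-7 triple mutant (PC-7 D3A) | input = 2 µM procaspase-7 mutant as dispensed | signal = Epi-absorbance of released pNA at 405 nm, two timepoints | timing = 1 h preincubation, 2 h reaction | replicates = singlicate compound testing | evaluation = % activation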
procasp3 activ: procaspase-3 (human) activation; activation, % at 8.5 µM; AID 463141; 0.11% of 330,000 active; recombinant procaspase-3 D3A, Ac-DEVD-pNA absorbance 405 nm;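 active means activation above the mean of all tested compounds plus 3 SD, cut at about 21% in these data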;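 further: 0% = DMSO alone and 100% = DMSO wells spiked with extra 5 µM PC-3 D3A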
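material = Procaspase-3 D3A mutant | probe or stimulus = Ac-DEVD-pNA | compound = single dose, 8.5 µM nominal compound, 0.8% DMSO | timing = 1 h preincubation, 2 h reaction | measured by = 405 nm absorbance of p-nitroaniline, reads at 0 and 120 min | benchmarks = DMSO-only low control, 5 µM PC-3 D3A high control | repeats = singlicate, each compound tested once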
IMP-1 inhibitor: inhibitors of Pseudomonas aeruginosa IMP-1 metallo-beta-lactamase. purified IMP-1, nitrocefin hydrolysis, epi-absorbance fluorescence. inhibition, % at 5.6 µM. 0.45% of 290,000 active. AID 1556;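 active means inhibition above the mean plus 3 SD of all compounds in the same screening run, cut at about 4.5% in these data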;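 further: 0% = IMP-1 with DMSO and 100% = DMSO wells lacking enzyme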
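Assay system: purified recombinant IMP-1 beta-lactamase. Input: IMP-1 0.2 nM before substrate addition. Buffer or medium: Zinc- and detergent-supplemented HEPES buffer, pH 7.1. Schedule: 25 °C, 15 min preincubation, 25 min reaction. Signal: Epi-absorbance fluorescence, 480 nm excitation, 530 nm emission. Evaluation: percent inhibition from optical density relative to buffer-blank wells.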
Neddyl inh conf: confirmation of human cullin neddylation inhibitors; calls only at 25 µM; AID 652217; 13% of 1,800 active; shares compounds with Neddyl block; TR-FRET cullin neddylation biochemical assay; in the data active means inhibition above about 40%;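 further: neddylation substrate is the cullin 1 ring ligase complex with SKP2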
The depositor's hits bear a star; i = inactive; ? = inconclusive; nt = not tested or not shown; + = active, no number; ! = not confirmed by another sample.

SMILES	VIM-2 inhibitor	Neddyl block	PolyA inhibitor	procasp7 counter	procasp3 activ	IMP-1 inhibitor	Neddyl inh conf
CCN(CC)c1ccc(/C=N/NC(=O)CC(C)C)cc1	-1	+	13	-2	-6	-3	+
O=C1OC(c2ccccc2)=N/C1=C\C=C\c1ccco1	1	+	-3	-3	2	-3	i
O=C(NC(=S)Nc1ccc(-c2ccccc2)cc1)c1ccccc1	nt	i	nt	nt	nt	nt	nt
CCN(CC)S(=O)(=O)c1ccc(NC(=O)c2ccc(CN3CCOCC3)cc2)cc1	0	i	-2	4	5	0	nt
CC(Oc1ccccc1)C(=O)Nc1cccc(-c2nc3ccccc3[nH]2)c1 (stereo unspecified)	-2	+	6	-8	4	-5	i
N#Cc1nc(-c2ccccc2)oc1N1CCN(C(=O)c2ccco2)CC1	1	+	-2	-2	8	-5	i
COc1ccc2[nH]c(=O)c(CN(Cc3nnnn3Cc3ccc(F)cc3)CC3CCCO3)cc2c1 (stereo unspecified)	-2	+	?	-4	-1	-3	i
CCN(CC)S(=O)(=O)c1ccc(Cl)c(NC(=O)COC(=O)/C=C/c2ccc(O)c(OC)c2)c1	-2	+	10	1	11	-3	i
COc1ccc(OCCNC(=S)Nc2cccc3ccccc23)cc1	-4	i	-21	-1	1	-1	nt
O=C(c1cc(Cl)nc2ccccc12)N1CCN(S(=O)(=O)c2cccc(F)c2)CC1	nt	i	-5	4	12	nt	nt
COc1ccc(NC(=O)NNC(=O)c2ccc3ccccc3c2O)c(OC)c1	-2	+	-4	-5	9	-3	i
COCCn1nnnc1CN(Cc1cccnc1)Cc1cc2cc(OC)ccc2[nH]c1=O	-2	+	-6	nt	nt	-5	i
COc1cccc(N2CCN(C(=O)c3ccc4nc[nH]c4c3)CC2)c1	-3	i	15	-2	2	-4	nt
COc1ccc2oc(C(=O)OCC(=O)N(Cc3ccccc3)C(C)C)c(C)c2c1	nt	+	15	-2	7	nt	i
O=C(OCc1ccc(F)cc1)c1cc2ccccc2cc1O	-1	i	2	12	5	-1	nt
COc1ccc(NC(=O)c2c[nH]c(=O)n(-c3ccc(C)c(C)c3)c2=O)c(OC)c1	nt	+	nt	nt	nt	nt	i
CCN(CC)c1ccc(/C=N\NC(N)=O)cc1	0	+	0	12	3	-2	i
Clc1ccc(Nc2c3c(nc4ncnn24)CCC3)cc1	2	i	16	-2	4	-4	nt
OC(c1ccc(-c2ccccc2)cc1)c1ncc(-c2ccccc2)[nH]1 (stereo unspecified)	nt	i	nt	nt	nt	nt	nt
COc1cc(C(=O)OCC(=O)N2CCNC2=O)cc(Cl)c1OC	nt	i	nt	nt	nt	nt	nt
C=CCOc1ccc(CN(C)Cc2nc3cc(C(F)(F)F)ccc3c(=O)[nH]2)cc1	-4	i	-7	1	0	-3	nt
CC(C)CCn1c(=O)c2ccccc2n2c(CN3C(=O)NC4(CCC(C)CC4)C3=O)nnc12 (stereo unspecified)	0	i	-7	1	-10	-5	nt
COC(=O)c1cc(OC)c(OC)c(OC)c1N	-4	+	11	-3	-5	-3	i
CCN(CC(=O)Nc1ccc(NC(C)=O)cc1)CC(=O)Nc1ccc(Cl)c(Cl)c1	0	i	1	-1	-3	5.9*	nt
CC1CCN(S(=O)(=O)CCNC(=O)c2ccc3c(c2)OCO3)CC1	nt	i	-1	2	5	nt	nt
SMILES	VIM-2 inhibitor	Neddyl block	PolyA inhibitor	procasp7 counter	procasp3 activ	IMP-1 inhibitor	Neddyl inh conf
CC1C(=O)N(Cc2cn(CCC3OCCO3)nn2)CCS(=O)(=O)N1Cc1ccc(-c2ccccc2)cc1 (stereo unspecified)	nt	i	nt	nt	nt	nt	nt
COc1ccc(C2Nc3ccccc3C(=O)N2Cc2ccco2)cc1CN1C(=O)c2ccccc2C1=O (stereo unspecified)	-1	i	-20	0	-7	4.7*!	nt
N=c1c(C(=O)NCC2CCCO2)cc2c(=O)n3ccccc3nc2n1Cc1ccc(Cl)cc1 (stereo unspecified)	9.9*	nt	4	-15	-18	3	nt
CCSc1cc(C)nc2c(-c3ccc(Cl)cc3)c(C)nn12	-4	nt	-8	10	-6	-1	nt
CCc1ccc2[nH]c(=O)c(C(c3nnnn3CCOC)N3CCN(c4ccc(F)cc4)CC3)cc2c1 (stereo unspecified)	-3	i	-11	-2	5	-3	nt
CN(C)/C=C1\N=C(c2ccccc2)OC1=O	-2	i	11	-5	-1	-3	nt
Clc1ccc(-n2nnc(-c3cccnc3Cl)n2)cn1	-2	i	-13	-5	8	-1	nt
O=C(N/N=C/c1nn(-c2ccccc2)cc1-c1ccccc1)c1ccncc1	-3	+	-13	5	-13	-4	i
CN1CCc2c(sc(NC(=O)c3ccco3)c2C(N)=O)C1	4	i	6	-13	-3	-1	nt
c1ccc2c(c1)-c1cccc3cncc-2c13	nt	+	nt	nt	nt	nt	i
Cn1c(C(=O)NC2CCCCC2)cc2c(=O)n(C)c3ccccc3c21	1	i	-5	3	11	-5	nt
O=c1[nH]c2cc3c(cc2cc1CN(Cc1cccs1)Cc1nnnn1Cc1ccco1)OCCO3	2	+	22	-19	-22	-3	i
CC1(C)C2CCC1(CS(=O)(=O)NC1CCCC1)C(=O)C2 (stereo unspecified)	-1	+	-10	3	5	-2	i
O=C(N/N=C/c1ccncc1)c1sc2ccccc2c1Cl	8.9*	i	16	3	-3	-2	nt
Cn1c(=O)c2nc(NCc3ccccc3)cnc2n(C)c1=O	0	+	12	3	3	-1	+
O=C(NCCc1ccccc1)C(=O)Nc1ccc([N+](=O)[O-])cc1	-4	i	8	8	6	-4	nt
COc1cccc(/C=N/NC(=O)c2cc3c(OC)cccc3[nH]2)c1OC	-4	+	-1	0	-4	-2	i
CC(=O)Nc1ccc(S(=O)(=O)Nc2cccc3cccnc23)cc1	1	+	8	-14	-2	-3	+
CC(=O)C(Cc1ccccc1)NC(=O)COC(=O)CCN1C(=O)C2CC=CCC2C1=O (stereo unspecified)	nt	i	5	8	-2	nt	nt

Bioassay records as filed in PubChem.
